From PubChem BioAssay
Dynein transport: inhibitors of GR-EGFP nuclear translocation, primary screen, dynein cargo transport inhibitor project, imaging, high-content, 3617.4 mouse cells | test concentration mostly 20 µM; stimulated with dexamethasone, 1 µM; active compounds read low | z-score, hits read low | actives 0.47% (n = 220,000) | AID 1381, 2008;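 active = plate z-score of nuclear minus cytoplasmic receptor signal below a set negative limit, without overly bright fluorescence or cell loss, cut at about -3.5 in these data, passing the limit was not always enough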;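 also: z-score of nuclear minus cytoplasmic ring GR-EGFP intensity difference per well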
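Also added – dexamethasone, 1.0 µM final · Buffer or medium – tet-free, stripped-serum medium · Schedule – induction 48 h, compound 1 h, agonist 30 min · Detection – formaldehyde fixation, Hoechst nuclear stain, 10x automated fluorescence imaging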
ABHD5 PLIN5 PPI: ABHD5-PLIN5 interaction inhibitors, primary screen, cell lysate, split luciferase complementation, luminescence. Perilipin-5 (Homo sapiens) + 1-acylglycerol-3-phosphate O-acyltransferase ABHD5 (Homo …. Split G. princeps luciferase complementation, 4 h. actives 0.78% (n = 360,000). inhibition, % at 4 µM. AID 602281, 2012;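 active = inhibition above the mean inhibition across every tested compound plus 3 SD, cut at about 22% in these data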
B2AR ag: beta2AR agonists driving receptor internalization, primary screen, cell-based, FAP fluorogen, flow cytometry | Beta-2 adrenergic receptor (Homo sapiens), P07550 | Am2.2-beta2AR cells | response, % (test concentration not listed) | actives 0.43% (n = 340,000);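 active = response above a set limit, near 3 SD of response in nonfluorescent compounds, cut at about 42% in these data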
TLR4-MyD88 BLA: inhibitors of TLR4-MyD88 association in cells, primary screen, cell-based, HeLa CL3-4, BLA complementation, FRET ratio; actives 0.18% (n = 200,000); HeLa CL3-4 TLR4/MyD88 BLA complementation; inhibition, % at 8.4 µM; AID 861, 2007; in the data active = inhibition above about 25%
TLR9-MyD88 block: inhibitors of TLR9-MyD88 association in cells, primary screen, cell-based, CHO, BLA complementation, fluorescence; CCF4 FRET ratio; actives 0.21% (n = 340,000); Toll-like receptor 9 (Homo sapiens) + Myeloid differentiation primary response protein …; AID 504734, 2011; inhibition, % at 4.98 µM;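 active = inhibition above the mean over all tested compounds plus 3 SD, cut at about 21% in these data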
NOD2-RIPK2 inh: NOD2-RIPK2 binding disruptors in cells, primary screen, fluorescence, CHO cells, BLA complementation. Receptor-interacting serine/threonine-protein kinase 2 (Homo sapiens), O43353. CCF4 ratio. inhibition, % at 4.98 µM. actives 0.38% (n = 360,000). AID 624267, 2012; in the data active = inhibition above about 21%
TLR9-MyD88 cf: TLR9-MyD88 association inhibitors, retest, confirmation, cell-based, CHO, BLA complementation, fluorescence, triplicate. shares compounds with TLR9-MyD88 block. CCF4 FRET ratio. inhibition, % at 4.98 µM. actives 51% (n = 680). AID 540250, 2011;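 active = mean inhibition across three repeats above about 21% taken from the earlier screen, limit read from the data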;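 also: blue over green emission ratio reports constitutive TLR9 MyD88 association via BLA complementation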
Target sequence (Q9NR96 whole entry, looked up): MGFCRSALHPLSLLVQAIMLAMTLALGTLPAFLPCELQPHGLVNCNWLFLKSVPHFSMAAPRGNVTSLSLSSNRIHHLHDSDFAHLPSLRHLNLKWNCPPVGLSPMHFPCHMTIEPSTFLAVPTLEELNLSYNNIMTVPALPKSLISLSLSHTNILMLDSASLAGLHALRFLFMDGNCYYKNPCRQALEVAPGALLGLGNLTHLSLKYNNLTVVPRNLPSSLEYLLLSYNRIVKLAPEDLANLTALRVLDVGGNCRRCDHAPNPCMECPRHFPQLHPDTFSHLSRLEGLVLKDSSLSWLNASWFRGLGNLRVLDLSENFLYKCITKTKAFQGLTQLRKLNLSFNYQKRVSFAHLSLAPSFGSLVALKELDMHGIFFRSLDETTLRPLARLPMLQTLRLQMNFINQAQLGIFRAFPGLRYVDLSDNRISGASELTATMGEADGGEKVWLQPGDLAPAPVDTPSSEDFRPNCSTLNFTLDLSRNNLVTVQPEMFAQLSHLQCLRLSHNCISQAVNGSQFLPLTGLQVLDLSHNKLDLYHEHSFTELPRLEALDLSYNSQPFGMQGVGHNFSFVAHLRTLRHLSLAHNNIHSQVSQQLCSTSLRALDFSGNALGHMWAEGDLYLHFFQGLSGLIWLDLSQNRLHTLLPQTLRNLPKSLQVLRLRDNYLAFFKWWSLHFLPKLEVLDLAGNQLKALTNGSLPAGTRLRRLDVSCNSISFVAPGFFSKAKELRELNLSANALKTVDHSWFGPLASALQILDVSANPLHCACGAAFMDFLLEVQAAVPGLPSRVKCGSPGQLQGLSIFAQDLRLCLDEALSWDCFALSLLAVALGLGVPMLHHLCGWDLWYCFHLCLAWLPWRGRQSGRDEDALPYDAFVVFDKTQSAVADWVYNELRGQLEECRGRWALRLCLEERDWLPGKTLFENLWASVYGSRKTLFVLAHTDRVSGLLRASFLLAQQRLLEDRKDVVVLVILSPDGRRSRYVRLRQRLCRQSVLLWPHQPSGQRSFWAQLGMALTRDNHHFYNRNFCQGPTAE
BLA counter-1: beta-lactamase reporter inhibitors in CHO cells, artefact control for TLR9-MyD88 binding inhibitor project, cell-based, fluorescence. shares compounds with TLR9-MyD88 block. CHO-BLA cells, CCF4 FRET ratio, BLA reporter. inhibition, % at 4.98 µM. actives 7% (n = 680). AID 540251, 2011;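 active = mean inhibition above a 50% cutoff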;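 also: counterscreen of TLR9-MyD88 hits on CMV-driven BLA in CHO-K1 cells; higher means less blue over green ratio so more BLA blockade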
TLR9 CHO tox: CHO cell viability loss – luminescence, single concentration, cytotoxicity control for TLR9-MyD88 binding inhibitor project. shares compounds with TLR9-MyD88 block. TLR9-MyD88 CHO cells cytotoxicity. inhibition, % at 4.98 µM. actives 39% (n = 680); in the data active = inhibition above about 11%
ABHD5 PLIN5 conf: ABHD5-PLIN5 interaction inhibitors, confirmation, biochemical, luminescence. shares compounds with ABHD5 PLIN5 PPI. inhibition, % at 4 µM. actives 67% (n = 2,200); in the data active = inhibition above about 23%
HNF4 counter: HNF4 dimerization inhibitors, counter-screen for ABHD5-PLIN5 interaction inhibitor project, biochemical, split-luciferase complementation, luminescence; actives 77% (n = 2,200); shares compounds with ABHD5 PLIN5 PPI; inhibition, % at 4 µM;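 active = mean inhibition across replicate wells exceeding the computed hit threshold, cut at about 13% in these data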;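 also: light from luciferase halves that rejoin when HNF4 fusion proteins dimerize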
NOD2 RIPK2 conf: NOD2-RIPK2 binding disruptors, retest, confirmation, fluorescence, CHO cells, BLA complementation, triplicate; shares compounds with NOD2-RIPK2 inh; AID 624370, 2012; inhibition, % at 4.98 µM; actives 70% (n = 1,200); CCF4 FRET;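 active = mean inhibition across replicates above a set limit taken from the earlier primary screen, cut at about 21% in these data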
BLA counter-2: NOD2-RIPK2 counterscreen BLA reporter activity | shares compounds with NOD2-RIPK2 inh | actives 57% (n = 1,200) | CHO BLA reporter, CCF4 FRET ratio | inhibition, % at 4.98 µM | AID 624371;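 active = mean inhibition above the low-control mean inhibition plus three low-control SD, cut at about 11% in these data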
Numbers stand for hits; . = inactive; / = not tested or not shown; + = active, no number. Shown are actives, neighbours in structure and some others; about 1.6% of the full set was active somewhere.

SMILES | Dynein transport | ABHD5 PLIN5 PPI | B2AR ag | TLR4-MyD88 BLA | TLR9-MyD88 block | NOD2-RIPK2 inh | TLR9-MyD88 cf | BLA counter-1 | TLR9 CHO tox | NOD2 RIPK2 conf | BLA counter-2 | others
CCOC(=O)n1c(=O)n(Cc2c(Cl)cccc2Cl)c2ccccc21 | . | . | . | . | 24 | 23 | . | . | . | 29 | 27
CCN(CC(=O)Nc1ccc(OC)cc1)C(=O)CSCC(=O)Nc1ccc(C)cc1 | / | . | . | / | . | . | / | / | / | / | /
CC(C)c1ccc(Nc2c([N+](=O)[O-])c(=O)n(C)c3ccccc23)cc1 | . | . | . | / | . | . | / | / | / | / | /
Cc1ccccc1NC(=O)Cc1nc(COC(=O)c2ccc(S(C)(=O)=O)c([N+](=O)[O-])c2)cs1 | / | 27 | . | / | 25 | 45 | . | . | 84 | 50 | 11 | ABHD5 PLIN5 conf=35;HNF4 counter=42
O=c1oc2c(O)cccc2cc1-c1nc2ccccc2[nH]1 | / | . | . | / | 54 | 58 | 45 | 54 | . | 73 | 79
CCn1nc(C(=O)Nc2nc3ccccc3[nH]2)c2ccccc2c1=O | . | . | . | . | . | . | / | / | / | / | /
CN(C)c1ccc(/C=C/c2nc3ccccc3c(=O)n2-c2ccc(C(=O)O)cc2)cc1 | / | . | . | / | 40 | 34 | 25 | . | . | 60 | 65
COc1ccc(OC)c(/C=C/C(=O)N2CCCc3ccccc32)c1 | . | . | . | . | . | . | / | / | / | / | /
CC(=O)Nc1cccc(C(=O)/C=C/c2ccc(N(C)C)cc2)c1 | . | . | . | . | 44 | 57 | 24 | . | . | 51 | 58
COc1cccc(CN2C(=O)c3cccc(N)c3C2=O)c1 | . | . | . | . | 28 | 36 | . | . | . | 38 | 47
O=C(C[n+]1ccccc1)N1CCCc2ccccc21 | . | . | . | . | . | . | / | / | / | / | /
C=C1CCC2C(C)(C)[C@H](O)CC[C@@]2(C)[C@@H]1COc1cc(=O)oc2ccccc12 (some centres not stated) | . | . | . | . | . | . | / | / | / | / | /
CCOC(=O)C1(C)CCCN(C(=O)c2ccc(C#N)cc2)C1 (configuration not stated) | / | . | / | / | / | . | / | / | / | / | /
CCNC(=O)C1(C)CCN(Cc2ccc(-c3ccccc3)cc2)C1 (configuration not stated) | / | . | / | / | / | . | / | / | / | / | /
O=C(CN1C(=O)C2CC=CCC2C1=O)Nc1ccc(Br)cc1 (configuration not stated) | / | . | . | / | . | . | / | / | / | / | /
CCCCN(C(=O)c1ccc(C#N)cc1)c1c(N)n(CCC)c(=O)[nH]c1=O | / | . | . | / | . | . | / | / | / | / | /
CCCCNc1c(-c2ccc(OC)c(SC3CCCCC3)c2)nc2cnccn12 | / | . | . | / | 21 | 40 | . | . | . | 29 | 42
Nc1cccc2c1C(=O)N(CCOc1ccccc1F)C2=O | / | . | . | / | 27 | 33 | . | . | . | 38 | 49
CCn1nc(C)cc1-c1nnc(Sc2ncc([N+](=O)[O-])s2)n1C | / | 24 | . | / | 29 | 78 | 42 | . | 101 | 85 | 19 | ABHD5 PLIN5 conf=25;HNF4 counter=110
O=[N+]([O-])c1ccc(Nc2ccc3ccccc3c2)nc1 | . | . | . | . | 24 | 37 | . | . | . | 21 | 25
CCOC(=O)C1=C(C)N=C2c3ccccc3C(=O)C2C1c1ccc(Cl)cc1 (configuration not stated) | . | . | . | . | . | . | / | / | / | / | /
CC(=O)Nc1ccc2c(=O)n(-c3ccccc3)sc2c1 | / | 79 | / | / | 28 | 31 | 25 | . | 92 | 40 | 11 | ABHD5 PLIN5 conf=69;HNF4 counter=117
COc1cc(C2CC(c3c(C)cc(C)[nH]c3=O)=NN2c2ccccc2F)cc(OC)c1OC (configuration not stated) | / | . | . | / | 23 | 41 | . | . | . | 35 | 47
CCC(C)Sc1ccc(-c2nc3cnccn3c2NC2CCCCC2)cc1 (configuration not stated) | / | . | . | / | 35 | 27 | 46 | . | . | 65 | 72
O=C(NCCN1C(=O)S/C(=C\c2ccc(Cl)c([N+](=O)[O-])c2)C1=O)C1=COCCO1 | / | . | . | / | 24 | 39 | . | . | . | 63 | .
NC(=O)CC(NC(=O)Cc1ccc(Br)cc1)c1ccc(N2CCC(N3CCCCC3)CC2)c([N+](=O)[O-])c1 (configuration not stated) | / | . | . | / | . | . | / | / | / | / | /
O=c1c2c([N+](=O)[O-])cc([N+](=O)[O-])cc2sn1Cc1ccccc1 | / | . | . | / | 32 | 26 | . | . | 95 | . | .
CCCCCCSc1ccc(-c2nc3ccccn3c2NCCCC)cc1 | / | . | . | / | . | . | / | / | / | / | /
COC1=CC(=O)c2nc(Cl)ccc2C1=O | / | . | / | / | / | . | / | / | / | / | /
Cc1noc2ncnc(Sc3ccc(Cl)cc3)c12 | . | . | . | . | . | . | / | / | / | / | /
